This passage reports IC50, inhibition and Ki results from ChEMBL document CHEMBL1158483, “N-O-isopropyl sulfonamido-based hydroxamates: design, synthesis and biological evaluation of selective matrix metalloproteinase-13 inhibitors as potential therapeutic agents for osteoarthritis” (J Med Chem, 2009).

Active and inactive are the calls of the source. The rule behind the calls is not given here.

In test [1] the target is T1, Interstitial collagenase (Homo sapiens, UniProt P03956).
T1 sequence (P03956 whole entry): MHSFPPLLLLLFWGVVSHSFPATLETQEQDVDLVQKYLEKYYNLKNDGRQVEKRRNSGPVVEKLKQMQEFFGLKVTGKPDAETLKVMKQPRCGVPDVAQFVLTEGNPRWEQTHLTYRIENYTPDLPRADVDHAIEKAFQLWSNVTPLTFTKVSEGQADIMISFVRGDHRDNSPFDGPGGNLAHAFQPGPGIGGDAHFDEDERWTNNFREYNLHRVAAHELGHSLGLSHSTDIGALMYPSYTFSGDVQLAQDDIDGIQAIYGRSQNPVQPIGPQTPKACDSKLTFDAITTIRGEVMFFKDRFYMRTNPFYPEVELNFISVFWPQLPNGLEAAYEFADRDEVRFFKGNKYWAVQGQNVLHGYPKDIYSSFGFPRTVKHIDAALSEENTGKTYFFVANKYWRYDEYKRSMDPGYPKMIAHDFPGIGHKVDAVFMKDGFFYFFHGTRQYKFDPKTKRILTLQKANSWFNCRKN
The test is described as follows: Inhibition of MMP1. A digest of the protocol:
(§1)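 Human recombinant enzymes in Tris 50 mM pH 7.5, NaCl 150 mM, CaCl2 10 mM, Brij 35 0.05%, DMSO 1%. Final enzyme: MMP-1 2.0 nM, MMP-2 2.9, MMP-3 5, MMP-8 1.5, MMP-9 2.7, MMP-14 cd 1, MMP-16 cd 15, TACE 7.5 nM. Pro-MMP-1/-2/-8 activated with APMA 2 mM, pro-MMP-9 with APMA 1 mM, each 1 h at 37 °C. Pro-MMP-3 activated with trypsin 5 µg/mL for 30 min at 37 °C, then soybean trypsin inhibitor.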

The target of another test is Neutrophil collagenase (Homo sapiens, UniProt P22894). The test is described as follows: Inhibition of MMP8. The method in brief: as §1
Test [2] concerns the target Matrix metalloproteinase-9 (Homo sapiens, UniProt P14780). In words: Inhibition of MMP9. The method in brief:
as §1

Test [3] concerns the target T2, Collagenase 3 (Homo sapiens, UniProt P45452). The test is described as follows: Inhibition of MMP13.
Test [4] addresses Matrix metalloproteinase-14 (Homo sapiens, UniProt P50281). The test is described as follows: Inhibition of human recombinant MMP14. A digest of the protocol:
as §1

The target in test [5] is 72 kDa type IV collagenase (Homo sapiens, UniProt P08253). The test is described as follows: Inhibition of MMP2. A digest of the protocol: as §1
For another test, the target named is Stromelysin-1 (Homo sapiens, UniProt P08254). The test is described as follows: Inhibition of MMP3. The method in brief: as §1
The species named for test [6] is Sus scrofa. In words: Inhibition of MMP13-mediated collagen degradation in long term IL-1-alpha-stimulated pig articular cartilage explant culture assessed as hydroxyproline release. The method in brief:
(§2)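 Porcine metacarpophalangeal cartilage explants from 3–9-month pigs were rested 24 h with serum, then 3 days serum-free. They were stimulated with IL-1α 10 ng/mL plus inhibitor at 0.1, 1 or 10 µM in serum-free DMEM, with medium changed every 3–4 days. Hydroxyproline was measured in the medium after 6 N HCl hydrolysis, using chloramine T/DMBA and absorbance at 560 nm against a standard curve. Cumulative release was corrected for unstimulated background.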

Test [7] concerns the target Matrix metalloproteinase-16 (Homo sapiens, UniProt P51512). In words: Inhibition of human recombinant MMP16. A digest of the protocol:
as §1

The target in test [8] is T2, Collagenase 3. In words: Inhibition of MMP13-mediated collagen degradation by SDS-PAGE.
The target in test [9] is T1, Interstitial collagenase. In words: Inhibition of MMP1-mediated collagen degradation by SDS-PAGE. The method in brief: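 Full-length MMP-1 (0.5 nM) preincubated with inhibitor (0–10 µM) for 2 h at 25 °C in Tris-HCl 50 mM pH 7.5, NaCl 150 mM, CaCl2 5 mM, Brij-35 0.05%, NaN3 0.02%. Guinea-pig skin acid-soluble collagen (final 1.35 mg/mL) added, 16 h at 25 °C, stopped with EDTA. Full-length and 3/4-fragment α2 chains quantified by densitometry after 7.5% SDS-PAGE with Coomassie stain; IC50 derived.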

For test [10], the species on record is Sus scrofa. The test is described as follows: Inhibition of MMP13-mediated collagen degradation in long term IL-1-alpha-stimulated pig articular cartilage explant culture assessed as hydroxyproline release at 1 uM. The method in brief:
as §2

Test [11] addresses Disintegrin and metalloproteinase domain-containing protein 17 (Homo sapiens, UniProt P78536). The test is described as follows: Inhibition of TACE. A digest of the protocol:
as §1

The species entered for test [12] is Sus scrofa. The test is described as follows: Inhibition of MMP13-mediated collagen degradation in long term IL-1-alpha-stimulated pig articular cartilage explant culture assessed as hydroxyproline release at 10 uM. A digest of the protocol: as §2

Chain of Matrix metalloproteinase-9 (P14780 whole entry): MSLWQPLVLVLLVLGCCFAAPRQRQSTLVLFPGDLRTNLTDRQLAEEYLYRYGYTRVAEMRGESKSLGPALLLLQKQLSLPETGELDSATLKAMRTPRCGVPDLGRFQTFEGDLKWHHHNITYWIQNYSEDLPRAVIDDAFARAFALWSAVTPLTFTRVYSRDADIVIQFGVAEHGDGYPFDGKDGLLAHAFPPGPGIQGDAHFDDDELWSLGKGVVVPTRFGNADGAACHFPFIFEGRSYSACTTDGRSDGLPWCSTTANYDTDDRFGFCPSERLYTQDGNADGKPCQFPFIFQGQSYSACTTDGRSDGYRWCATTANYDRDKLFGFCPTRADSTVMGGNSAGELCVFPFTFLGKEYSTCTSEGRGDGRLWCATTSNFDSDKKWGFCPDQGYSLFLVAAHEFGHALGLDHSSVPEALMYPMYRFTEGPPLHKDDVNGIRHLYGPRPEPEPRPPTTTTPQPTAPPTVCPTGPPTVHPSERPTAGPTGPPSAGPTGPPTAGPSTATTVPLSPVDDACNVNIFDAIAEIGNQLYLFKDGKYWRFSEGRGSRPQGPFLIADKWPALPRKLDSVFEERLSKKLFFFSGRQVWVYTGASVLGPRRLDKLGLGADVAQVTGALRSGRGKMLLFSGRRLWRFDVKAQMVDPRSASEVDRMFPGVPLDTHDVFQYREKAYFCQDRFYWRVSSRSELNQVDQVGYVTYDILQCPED
Chain of 72 kDa type IV collagenase (P08253 whole entry): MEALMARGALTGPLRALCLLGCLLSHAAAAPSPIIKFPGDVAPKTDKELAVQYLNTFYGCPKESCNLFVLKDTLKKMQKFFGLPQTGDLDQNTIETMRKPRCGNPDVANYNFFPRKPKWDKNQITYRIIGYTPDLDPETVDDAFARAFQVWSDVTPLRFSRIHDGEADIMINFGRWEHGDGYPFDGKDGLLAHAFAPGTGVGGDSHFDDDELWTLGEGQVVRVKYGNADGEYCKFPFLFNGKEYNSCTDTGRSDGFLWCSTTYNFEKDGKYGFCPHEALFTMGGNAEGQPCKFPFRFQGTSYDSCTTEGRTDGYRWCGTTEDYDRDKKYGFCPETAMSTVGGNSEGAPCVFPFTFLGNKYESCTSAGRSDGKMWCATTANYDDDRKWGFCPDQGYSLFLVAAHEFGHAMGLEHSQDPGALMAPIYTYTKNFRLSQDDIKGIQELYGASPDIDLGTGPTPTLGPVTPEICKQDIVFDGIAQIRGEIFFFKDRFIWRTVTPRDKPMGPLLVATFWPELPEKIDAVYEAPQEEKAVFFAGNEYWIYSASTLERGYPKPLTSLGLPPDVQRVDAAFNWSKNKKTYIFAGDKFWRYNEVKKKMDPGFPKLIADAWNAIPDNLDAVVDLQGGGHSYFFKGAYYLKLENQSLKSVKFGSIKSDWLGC
Chain of Stromelysin-1 (P08254 whole entry): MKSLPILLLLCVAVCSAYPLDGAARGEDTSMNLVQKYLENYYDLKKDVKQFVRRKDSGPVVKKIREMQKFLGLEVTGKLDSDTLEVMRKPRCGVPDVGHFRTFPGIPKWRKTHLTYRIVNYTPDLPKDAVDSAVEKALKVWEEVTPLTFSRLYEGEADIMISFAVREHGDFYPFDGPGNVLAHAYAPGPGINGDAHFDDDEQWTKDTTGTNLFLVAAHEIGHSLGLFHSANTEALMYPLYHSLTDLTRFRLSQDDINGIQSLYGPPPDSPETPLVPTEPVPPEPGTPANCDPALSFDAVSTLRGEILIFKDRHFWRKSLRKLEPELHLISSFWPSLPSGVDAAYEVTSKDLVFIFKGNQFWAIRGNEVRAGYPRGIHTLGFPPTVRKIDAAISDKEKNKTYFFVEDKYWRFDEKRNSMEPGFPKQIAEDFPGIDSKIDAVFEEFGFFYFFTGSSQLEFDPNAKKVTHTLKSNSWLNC
Chain of Neutrophil collagenase (P22894 whole entry): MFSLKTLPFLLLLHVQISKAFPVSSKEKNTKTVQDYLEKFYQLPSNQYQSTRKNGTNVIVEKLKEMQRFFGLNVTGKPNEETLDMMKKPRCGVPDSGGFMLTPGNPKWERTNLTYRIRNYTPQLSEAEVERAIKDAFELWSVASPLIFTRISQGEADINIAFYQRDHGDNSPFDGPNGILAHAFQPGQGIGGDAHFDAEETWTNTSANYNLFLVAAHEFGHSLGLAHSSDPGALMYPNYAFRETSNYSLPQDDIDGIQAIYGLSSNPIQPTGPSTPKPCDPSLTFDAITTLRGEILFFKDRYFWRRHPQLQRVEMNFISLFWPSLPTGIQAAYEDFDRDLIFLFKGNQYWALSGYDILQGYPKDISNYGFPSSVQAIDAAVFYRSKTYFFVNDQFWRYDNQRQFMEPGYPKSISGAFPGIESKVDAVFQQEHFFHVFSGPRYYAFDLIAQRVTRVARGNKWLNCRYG
Chain of Disintegrin and metalloproteinase domain-containing protein 17 (P78536 whole entry, the tested form may be a part): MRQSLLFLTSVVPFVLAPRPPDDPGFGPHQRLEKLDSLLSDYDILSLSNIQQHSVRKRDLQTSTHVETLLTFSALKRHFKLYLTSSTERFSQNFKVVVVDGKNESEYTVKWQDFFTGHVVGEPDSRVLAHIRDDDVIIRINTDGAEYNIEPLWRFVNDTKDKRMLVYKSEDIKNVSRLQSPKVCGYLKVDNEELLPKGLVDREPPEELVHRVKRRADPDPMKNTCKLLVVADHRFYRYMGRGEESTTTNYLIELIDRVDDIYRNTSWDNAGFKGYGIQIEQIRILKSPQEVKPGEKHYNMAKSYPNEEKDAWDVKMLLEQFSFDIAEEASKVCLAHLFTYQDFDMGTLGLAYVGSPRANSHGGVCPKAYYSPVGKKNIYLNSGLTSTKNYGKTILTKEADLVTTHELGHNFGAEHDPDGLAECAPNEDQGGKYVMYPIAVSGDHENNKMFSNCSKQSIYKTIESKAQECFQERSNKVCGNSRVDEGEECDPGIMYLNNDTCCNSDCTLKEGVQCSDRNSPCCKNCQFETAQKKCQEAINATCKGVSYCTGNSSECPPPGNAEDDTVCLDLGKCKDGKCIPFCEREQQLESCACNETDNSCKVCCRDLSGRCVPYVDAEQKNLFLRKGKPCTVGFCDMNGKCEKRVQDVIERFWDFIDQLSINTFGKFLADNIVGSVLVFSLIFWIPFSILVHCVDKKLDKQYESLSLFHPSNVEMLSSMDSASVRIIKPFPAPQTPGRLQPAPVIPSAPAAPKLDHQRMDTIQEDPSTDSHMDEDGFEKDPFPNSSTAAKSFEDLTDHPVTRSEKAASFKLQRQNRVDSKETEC
Chain of Matrix metalloproteinase-16 (P51512 whole entry): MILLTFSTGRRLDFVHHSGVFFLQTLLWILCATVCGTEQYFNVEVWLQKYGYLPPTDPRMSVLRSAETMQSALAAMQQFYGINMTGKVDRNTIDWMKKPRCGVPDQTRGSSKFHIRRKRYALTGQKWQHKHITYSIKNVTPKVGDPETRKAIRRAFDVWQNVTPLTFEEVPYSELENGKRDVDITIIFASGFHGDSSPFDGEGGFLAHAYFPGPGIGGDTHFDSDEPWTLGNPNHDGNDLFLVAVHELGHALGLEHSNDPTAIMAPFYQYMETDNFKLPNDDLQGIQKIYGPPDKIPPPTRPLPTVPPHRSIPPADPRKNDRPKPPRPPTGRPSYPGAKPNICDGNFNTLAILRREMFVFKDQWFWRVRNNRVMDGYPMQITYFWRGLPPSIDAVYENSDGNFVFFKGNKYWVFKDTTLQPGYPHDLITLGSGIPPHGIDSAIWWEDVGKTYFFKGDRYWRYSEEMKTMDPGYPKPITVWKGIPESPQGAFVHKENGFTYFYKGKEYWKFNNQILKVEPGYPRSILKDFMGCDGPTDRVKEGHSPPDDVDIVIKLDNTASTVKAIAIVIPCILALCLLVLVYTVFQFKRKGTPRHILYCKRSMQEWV

For orientation: IC50 means the point on the concentration scale where inhibition reaches its midpoint. As to `CC(C)ON(CC(=O)NO)S(=O)(=O)c1ccc(Oc2ccccc2)cc1`, the IC50 on Interstitial collagenase [1] came to 59000 nM; against Neutrophil collagenase it was 66 nM; in [2] it was 110 nM; against Collagenase 3 [3], 63 nM; in test [4], 590 nM; in test [5] it was 26 nM. This molecule yielded an IC50 against Stromelysin-1 of 1200 nM.

As a reminder, the Ki is the dissociation constant of the complex between target and ligand, obtained from inhibition or displacement. Low readings indicate a stronger hold on the target, high ones a looser hold on the target. `CC(C)ON([C@@H](C(=O)NO)C(C)C)S(=O)(=O)c1ccc(-c2ccc(OCc3ccc(Cl)cc3)cc2)cc1`: the half-inhibitory concentration (IC50) against Interstitial collagenase [1] was 48000 nM; on Neutrophil collagenase, 63 nM; in [2], 69 nM; in test [7], 5000 nM; on Collagenase 3 [8] it was 1.4 nM; against Interstitial collagenase [9], 15000 nM. Moreover, the 50% inhibitory concentration (IC50) on Collagenase 3 [3] was 3 nM; in test [11] it was more than 100000 nM; in test [4] it was 14000 nM; in test [5], 9.6 nM; against Stromelysin-1, 180 nM. In addition, the inhibition entry in the test filed under Sus scrofa [6] was “Dose-dependent effect”. Besides, the values for the Ki (at Collagenase 3 [3]; in [5]) were 29 nM and 54 nM, respectively. Also, the inhibition result in the test listed under Sus scrofa [10] is “Active”.

With `CCCCOc1ccc(-c2ccc(S(=O)(=O)N(CC(=O)NO)OC(C)C)cc2)cc1`, the half-inhibitory concentration (IC50) at Interstitial collagenase [1] is 11000 nM; against Neutrophil collagenase, 560 nM; in [2] it was 44 nM; at Collagenase 3 [3] it was 15 nM; in test [4], 5500 nM; in test [5] it was 5.5 nM. The molecule also yielded an IC50 against Stromelysin-1 of 1600 nM.

Consider `O=C(CNS(=O)(=O)c1ccc(-c2ccccc2)cc1)NO`, for which the IC50 was found to be 610 nM on Interstitial collagenase [1]; 7 nM on Neutrophil collagenase; 34 nM in [2]; 2.4 nM on Collagenase 3 [8]; 970 nM against Interstitial collagenase [9]; 2.8 nM against Collagenase 3 [3]. Further, the IC50 in [4] was 70 nM; in test [5], 2 nM; at Stromelysin-1 it was 320 nM.

Take `CC(C)ON(CC(=O)NO)S(=O)(=O)c1ccc(-c2ccc(F)cc2)s1`: the 50% inhibitory concentration (IC50) against Interstitial collagenase [1] stood at 20000 nM; at Neutrophil collagenase it was 440 nM; in [2], 3200 nM; against Collagenase 3 [3], 600 nM; in test [4], 6500 nM; in test [5], 310 nM. Besides, half-maximal inhibition against Stromelysin-1 (IC50) was put at 9100 nM.

With `CCCCc1ccc(C#Cc2ccc(S(=O)(=O)N(CC(=O)NO)OC(C)C)s2)cc1`, the IC50 is 13000 nM against Interstitial collagenase [1]; 7600 nM at Neutrophil collagenase; 4400 nM in [2]; 260 nM against Collagenase 3 [3]; 11000 nM in test [4]; 360 nM in test [5]. Besides, inhibition at Stromelysin-1 was half-maximal at 4300 nM (IC50).

In the case of `CC(C)ON(CC(=O)NO)S(=O)(=O)c1ccc(/C=C/c2ccc(-c3ccccc3)cc2)cc1`, the IC50 against Interstitial collagenase [1] worked out at 5600 nM; at Neutrophil collagenase it was 3600 nM; in test [2], 2300 nM; against Collagenase 3 [3] it was 41 nM; in test [4] it was 2800 nM; in test [5] it was 74 nM. This molecule gave an IC50 at Stromelysin-1 of 710 nM.

For `COc1ccc(-c2ccc(S(=O)(=O)N(CC(=O)NO)OC(C)C)s2)cc1`, the half-maximal inhibitory concentration (IC50) on Interstitial collagenase [1] was more than 10000 nM; against Neutrophil collagenase, 110 nM; in test [2], 250 nM; against Collagenase 3 [3] it was 25 nM; in [4], more than 1000 nM; in test [5], 17 nM. The molecule further came in with an IC50 at Stromelysin-1 of 1200 nM.

As to `COc1ccc(-c2ccc(S(=O)(=O)N(CC(=O)NO)OC(C)C)cc2)cc1`, the IC50 at Interstitial collagenase [1] is 13000 nM; against Neutrophil collagenase, 65 nM; in test [2], 160 nM; against Collagenase 3 [3], 10 nM; in test [4], 1000 nM; in test [5], 4.2 nM. Further, the concentration for half-maximal inhibition (IC50) on Stromelysin-1 turned out to be 1800 nM. For the same molecule, the Ki was 5.8 nM on Collagenase 3 [3] and 3.8 nM in test [5].

Take `CSc1ccc(-c2ccc(S(=O)(=O)N(CC(=O)NO)OC(C)C)cc2)cc1`: the IC50 on Interstitial collagenase [1] amounted to 3300 nM; against Neutrophil collagenase, 37 nM; in test [2], 77 nM; at Collagenase 3 [3] it was 7.2 nM; in [4] it was 320 nM; in [5], 1.5 nM. The same molecule displayed a concentration for half-maximal inhibition (IC50) on Stromelysin-1 of 1300 nM.

As to `CCc1ccc(-c2ccc(S(=O)(=O)N(CC(=O)NO)OC(C)C)s2)cc1`, the concentration for half-maximal inhibition (IC50) is more than 10000 nM on Interstitial collagenase [1]; 140 nM at Neutrophil collagenase; 680 nM in test [2]; 91 nM on Collagenase 3 [3]; 2400 nM in [4]; 56 nM in test [5]. The molecule also registered a half-inhibitory concentration (IC50) at Stromelysin-1 of 4300 nM.

With `CC(C)ON(CC(=O)NO)S(=O)(=O)c1ccc(-c2ccccc2)cc1`, the IC50 on Interstitial collagenase [1] came out at 12000 nM; against Neutrophil collagenase, 260 nM; in test [7], 900 nM; on Collagenase 3 [8], 25 nM; against Interstitial collagenase [9] it was 2900 nM; at Collagenase 3 [3], 45 nM. Moreover, the IC50 in [11] is more than 100000 nM; in test [4] it was 2300 nM; against Stromelysin-1, 5900 nM. Further, the inhibition result in the test listed under Sus scrofa [6] was “Dose-dependent effect”. The Ki turned out to be 20 nM at Collagenase 3 [3] and 13 nM in test [5]. Moreover, in the test filed under Sus scrofa [12], the inhibition result is “Active”.

In the case of `CC(C)ON(CC(=O)NO)S(=O)(=O)c1ccc(-c2ccc(OCc3ccc(Cl)cc3)cc2)cc1`, the IC50 against Interstitial collagenase [1] is 13000 nM; against Neutrophil collagenase, 1700 nM; in [2] it was 1100 nM; in [7], 15000 nM; against Collagenase 3 [3] it was 19 nM; in test [11], 35000 nM. Also, the IC50 in test [4] stood at 3400 nM; in test [5] it was 40 nM; against Stromelysin-1, 1800 nM. The Ki on Collagenase 3 [3] is 8.2 nM; in test [5], 25 nM.

On to `CC(C)CN(CC(=O)NO)S(=O)(=O)c1ccc(-c2ccccc2)cc1`, for which the IC50 turned out to be 4800 nM on Interstitial collagenase [1]; 48 nM on Neutrophil collagenase; 34 nM in [2]; 9.4 nM at Collagenase 3 [8]; 4100 nM on Interstitial collagenase [9]; 39 nM on Collagenase 3 [3]. For the same molecule, the half-inhibitory concentration (IC50) in test [4] was found to be 530 nM; in test [5], 12 nM; on Stromelysin-1, 920 nM.
